According to ChEMBL document CHEMBL1141933 (J Med Chem, 2005):
pEC50, pIC50: −log10 of the molar value.

Columns and labels:
[1] = molecular target: T1, Protein farnesyltransferase (PFT) (Plasmodium falciparum, UniProt Q5EI73+Q5EI74); assay: Inhibition of biotinylated lamin B peptide farnesylation by Plasmodium falciparum farnesyltransferase; type: protein-complex assay
T1 sequence (Q5EI73 whole entry): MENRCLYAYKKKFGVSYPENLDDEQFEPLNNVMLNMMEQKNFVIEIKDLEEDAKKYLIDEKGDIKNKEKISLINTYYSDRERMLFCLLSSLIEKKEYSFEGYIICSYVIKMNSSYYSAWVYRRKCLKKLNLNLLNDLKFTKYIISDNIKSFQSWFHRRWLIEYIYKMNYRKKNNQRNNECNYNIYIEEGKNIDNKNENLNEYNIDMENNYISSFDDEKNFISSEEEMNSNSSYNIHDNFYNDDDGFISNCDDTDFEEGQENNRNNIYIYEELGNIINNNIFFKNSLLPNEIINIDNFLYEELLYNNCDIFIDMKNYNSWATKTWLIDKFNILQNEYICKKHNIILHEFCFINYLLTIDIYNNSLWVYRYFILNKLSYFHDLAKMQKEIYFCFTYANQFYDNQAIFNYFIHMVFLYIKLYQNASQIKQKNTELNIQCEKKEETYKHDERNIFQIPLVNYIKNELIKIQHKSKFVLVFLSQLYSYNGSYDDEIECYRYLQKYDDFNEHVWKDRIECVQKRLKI
T1 sequence (Q5EI74 whole entry): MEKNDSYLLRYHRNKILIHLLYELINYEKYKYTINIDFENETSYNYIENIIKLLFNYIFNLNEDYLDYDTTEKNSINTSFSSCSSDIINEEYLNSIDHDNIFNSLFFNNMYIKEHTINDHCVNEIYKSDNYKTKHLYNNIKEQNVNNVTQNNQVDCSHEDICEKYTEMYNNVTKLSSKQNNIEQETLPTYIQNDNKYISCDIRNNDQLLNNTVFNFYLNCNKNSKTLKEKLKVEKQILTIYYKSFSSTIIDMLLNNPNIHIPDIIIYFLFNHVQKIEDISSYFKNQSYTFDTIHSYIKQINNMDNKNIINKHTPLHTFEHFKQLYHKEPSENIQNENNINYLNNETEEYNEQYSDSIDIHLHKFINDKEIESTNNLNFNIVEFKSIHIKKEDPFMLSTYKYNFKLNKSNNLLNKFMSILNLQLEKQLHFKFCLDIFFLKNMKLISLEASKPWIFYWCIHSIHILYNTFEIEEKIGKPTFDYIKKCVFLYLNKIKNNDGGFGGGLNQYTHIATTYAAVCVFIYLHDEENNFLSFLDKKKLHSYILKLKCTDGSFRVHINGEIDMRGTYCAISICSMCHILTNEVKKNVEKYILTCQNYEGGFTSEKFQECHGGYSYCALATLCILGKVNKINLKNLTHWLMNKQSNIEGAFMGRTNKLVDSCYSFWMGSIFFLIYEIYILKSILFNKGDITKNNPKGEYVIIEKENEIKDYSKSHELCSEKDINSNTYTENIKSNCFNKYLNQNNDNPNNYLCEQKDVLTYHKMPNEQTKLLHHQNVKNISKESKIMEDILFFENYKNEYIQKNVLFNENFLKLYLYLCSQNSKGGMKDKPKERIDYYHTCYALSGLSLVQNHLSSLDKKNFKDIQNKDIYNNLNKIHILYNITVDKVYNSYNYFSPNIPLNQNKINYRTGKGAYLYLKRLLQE

[2] = molecular target: Protein farnesyltransferase (Rattus norvegicus, UniProt Q02293+Q04631); assay: Inhibition of biotinylated lamin B peptide farnesylation by rat farnesyltransferase; type: protein-complex assay
Plasmodium falciparum [3] = assay: Effective dose against Plasmodium falciparum 3D7; type: functional; details: read-out: ED50 (the source's name)
In short: (§1)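 Asynchronous culture in human A+ erythrocytes at 0.5% parasitemia and 0.5% hematocrit, in RPMI-1640 with 20% heat-inactivated human A+ plasma. Compound added in DMSO; 48 h at 37 C under 5% CO2/5% O2/90% N2. [8-3H]hypoxanthine added for a further 24 h, then incorporation counted. Uninfected-RBC background subtracted; DMSO = 100% growth. ED50 by linear regression; ≥2 tests, mean.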

Plasmodium falciparum [4] = assay: Effective dose against Plasmodium falciparum; type: functional; details: read-out: ED50 (the source's name)
Plasmodium falciparum [5] = assay: Effective dose against chloroquine-sensitive, pyrimethamine-sensitive, mefloquine-sensitive Plasmodium falciparum HB3; type: functional; details: read-out: ED50 (the source's name); in short: as §1
Plasmodium falciparum [6] = assay: Effective dose against chloroquine-resistant, pyrimethamine-resistant, mefloquine-sensitive Plasmodium falciparum K1; type: functional; details: read-out: ED50 (the source's name)
In short: (§2)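 Asynchronous blood-stage culture (0.5% parasitemia, 0.5% hematocrit) in RPMI-1640 with 20% heat-inactivated human A+ plasma, human A+ erythrocytes. Compound added from DMSO, 48 h at 37 C under 5% CO2/5% O2/90% N2. [8-3H]hypoxanthine then added for a further 24 h and uptake counted. Uninfected-RBC background subtracted; DMSO vehicle = 100% growth. ED50 by linear regression, mean of at least two runs.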

Plasmodium falciparum [7] = assay: Effective dose against chloroquine-sensitive, pyrimethamine-sensitive, mefloquine-sensitive Plasmodium falciparum 3D7; type: functional; details: read-out: ED50 (the source's name); in short: as §1
Plasmodium falciparum [8] = assay: Effective dose against chloroquine-resistant, pyrimethamine-resistant, mefloquine-resistant Plasmodium falciparum Dd2; type: functional; details: read-out: ED50 (the source's name); in short: as §2
Plasmodium falciparum [9] = assay: Effective dose against chloroquine-resistant, pyrimethamine-resistant, mefloquine-sensitive Plasmodium falciparum W2; type: functional; details: read-out: ED50 (the source's name); in short: as §2

Cc1ccccc1CN(C1Cc2cc(C#N)ccc2N(Cc2cncn2C)C1)S(=O)(=O)c1cn(C)cn1 (configuration not stated)
pIC50 [1]: 8.82
pIC50 [2]: 8.47
pEC50 (Plasmodium falciparum [3]): 7.26

Cn1cnc(S(=O)(=O)N(CC2CCN(C(=O)OC(C)(C)C)CC2)C2Cc3cc(C#N)ccc3N(Cc3cncn3C)C2)c1 (configuration not stated)
pIC50 [1]: 8.96
pIC50 [2]: 8.49
pEC50 (Plasmodium falciparum [3]): 7.00

Cn1cnc(S(=O)(=O)N(Cc2ccc3ccccc3c2Br)C2Cc3cc(C#N)ccc3N(Cc3cncn3C)C2)c1 (configuration not stated)
pIC50 [1]: 7.55
pIC50 [2]: 6.00
pEC50 (Plasmodium falciparum [3]): 5.52

CSCC[C@H](NC(=O)c1ccc(CNCc2c[nH]cn2)cc1-c1ccccc1C)C(=O)O
pIC50 [1]: 7.82
pEC50 (Plasmodium falciparum [4]): < 4.70

Cn1cncc1CN1CC(N(CC(=O)NC(C)(C)C)S(=O)(=O)Cc2ccc(F)cc2)Cc2cc(C#N)ccc21 (configuration not stated)
pIC50 [1]: 7.38
pIC50 [2]: 8.12
pEC50 (Plasmodium falciparum [3]): < 5.30

CCc1nc(N)nc(N)c1-c1ccc(Cl)cc1 [PYRIMETHAMINE]
pEC50 (Plasmodium falciparum [5]): 8.70
pEC50 (Plasmodium falciparum [6]): 4.60
pEC50 (Plasmodium falciparum [7]): 7.41
pEC50 (Plasmodium falciparum [8]): 4.80

C=C(C)CN(C1Cc2cc(C#N)ccc2N(Cc2cncn2C)C1)S(=O)(=O)c1cn(C)cn1 (configuration not stated)
pEC50 (Plasmodium falciparum [5]): 7.92
pEC50 (Plasmodium falciparum [6]): 7.82
pIC50 [1]: 9.22
pIC50 [2]: 9.15
pEC50 (Plasmodium falciparum [7]): 8.15
pEC50 (Plasmodium falciparum [9]): 7.68
pEC50 (Plasmodium falciparum [8]): 8.00

O[C@H](c1cc(C(F)(F)F)nc2c(C(F)(F)F)cccc12)[C@@H]1CCCCN1 [MEFLOQUINE]
pEC50 (Plasmodium falciparum [5]): 7.54
pEC50 (Plasmodium falciparum [6]): 8.00
pEC50 (Plasmodium falciparum [7]): 7.62
pEC50 (Plasmodium falciparum [9]): 8.05
pEC50 (Plasmodium falciparum [8]): 7.00

Cn1cnc(S(=O)(=O)N(CC(=O)OC(C)(C)C)C2Cc3cc(C#N)ccc3N(Cc3cncn3C)C2)c1 (configuration not stated)
pEC50 (Plasmodium falciparum [5]): 8.15
pEC50 (Plasmodium falciparum [6]): 7.70
pIC50 [1]: 9.05
pIC50 [2]: 8.92
pEC50 (Plasmodium falciparum [7]): 8.30
pEC50 (Plasmodium falciparum [8]): 8.22

NC(=O)N1CCC(CC(=O)N2CCC([C@H]3c4ncc(Br)cc4CCc4cc(Cl)cc(Br)c43)CC2)CC1 [LONAFARNIB]
pIC50 [1]: < 6.60
pEC50 (Plasmodium falciparum [4]): 5.52

Cn1cnc(S(=O)(=O)N(CC(=O)NC(C)(C)C)C2Cc3cc(C#N)ccc3N(Cc3cncn3C)C2)c1 (configuration not stated)
pEC50 (Plasmodium falciparum [5]): 8.15
pEC50 (Plasmodium falciparum [6]): 8.15
pIC50 [1]: 8.92
pIC50 [2]: 8.82
pEC50 (Plasmodium falciparum [7]): 8.30
pEC50 (Plasmodium falciparum [9]): 8.10
pEC50 (Plasmodium falciparum [8]): 8.40

Cn1cncc1CN1CC(N(Cc2ccccn2)S(=O)(=O)c2ccccn2)Cc2cc(C#N)ccc21 (configuration not stated)
pIC50 [1]: 8.55
pIC50 [2]: 8.42
pEC50 (Plasmodium falciparum [3]): 7.29

Cn1cncc1CN1CC(N(Cc2ccc3ccccc3c2Br)S(=O)(=O)c2ccccn2)Cc2cc(C#N)ccc21 (configuration not stated)
pIC50 [1]: 6.78
pIC50 [2]: 6.36
pEC50 (Plasmodium falciparum [3]): 5.56

Cn1cncc1CN1CC(N(Cc2cc3nsnc3cc2Cl)S(=O)(=O)c2ccccn2)Cc2cc(C#N)ccc21 (configuration not stated)
pIC50 [1]: 7.26
pIC50 [2]: 8.00
pEC50 (Plasmodium falciparum [3]): 5.52

CSCC[C@H](NC(=O)c1ccc(CNCc2cnc[nH]2)cc1-c1ccccc1C)C(=O)OCc1ccccc1
pIC50 [1]: 6.00
pEC50 (Plasmodium falciparum [4]): 6.82

C=C(Br)CN(C1Cc2cc(C#N)ccc2N(Cc2cncn2C)C1)S(=O)(=O)c1cn(C)cn1 (configuration not stated)
pEC50 (Plasmodium falciparum [5]): 8.00
pEC50 (Plasmodium falciparum [6]): 8.00
pIC50 [1]: 9.40
pIC50 [2]: 9.10
pEC50 (Plasmodium falciparum [7]): 8.22
pEC50 (Plasmodium falciparum [9]): 7.85
pEC50 (Plasmodium falciparum [8]): 8.00

Cn1cncc1CN1CC(N(CC(=O)NC(C)(C)C)S(=O)(=O)c2nccn2C)Cc2cc(C#N)ccc21 (configuration not stated)
pIC50 [1]: 8.10
pIC50 [2]: 8.30
pEC50 (Plasmodium falciparum [3]): < 5.30

Cn1cncc1CN1CC(N(CC(=O)NC(C)(C)C)S(=O)(=O)c2cccnc2)Cc2cc(C#N)ccc21 (configuration not stated)
pIC50 [1]: 7.60
pIC50 [2]: 8.22
pEC50 (Plasmodium falciparum [3]): 5.57

Cn1cncc1CN1CC(N(CC(=O)NC(C)(C)C)S(=O)(=O)c2ccccn2)Cc2cc(C#N)ccc21 (configuration not stated)
pIC50 [1]: 8.85
pIC50 [2]: 8.74
pEC50 (Plasmodium falciparum [3]): 7.07

N#Cc1ccc(Cn2cncc2CN[C@H]2CCN(Cc3cccc(Cl)c3)C2=O)cc1
pEC50 (Plasmodium falciparum [4]): < 5.30

CCN(CC)CCCC(C)Nc1ccnc2cc(Cl)ccc12 (configuration not stated) [CHLOROQUINE]
pEC50 (Plasmodium falciparum [5]): 8.30
pEC50 (Plasmodium falciparum [6]): 6.70
pEC50 (Plasmodium falciparum [7]): 8.10
pEC50 (Plasmodium falciparum [9]): 6.90
pEC50 (Plasmodium falciparum [8]): 7.11

Cn1cnc(S(=O)(=O)N(Cc2ccccc2)C2Cc3cc(C#N)ccc3N(Cc3cncn3C)C2)c1 (configuration not stated)
pEC50 (Plasmodium falciparum [5]): 8.00
pEC50 (Plasmodium falciparum [6]): 8.05
pIC50 [1]: 9.22
pIC50 [2]: 8.92
pEC50 (Plasmodium falciparum [7]): 8.30
pEC50 (Plasmodium falciparum [9]): 7.85
pEC50 (Plasmodium falciparum [8]): 8.10

Cn1cncc1CN1CC(N(CC(=O)NC(C)(C)C)S(=O)(=O)c2ccncc2)Cc2cc(C#N)ccc21 (configuration not stated)
pIC50 [1]: 6.00
pIC50 [2]: 6.80
pEC50 (Plasmodium falciparum [3]): < 5.30

Cn1cncc1[C@@](N)(c1ccc(Cl)cc1)c1ccc2c(c1)c(-c1cccc(Cl)c1)cc(=O)n2C [TIPIFARNIB]
pIC50 [1]: 8.15
pEC50 (Plasmodium falciparum [4]): 5.52

Cn1cncc1C(O)(CN1CCC(C#N)=C(c2cccc3ccccc23)C1)c1ccc(C#N)cc1 (configuration not stated)
pIC50 [1]: 8.05
pEC50 (Plasmodium falciparum [4]): < 5.30

CCSC[C@H](CC1CCCCC1)NCc1ccc(C(=O)N[C@@H](CCSC)C(=O)O)c(-c2ccccc2C)c1
pIC50 [1]: 8.30
pEC50 (Plasmodium falciparum [4]): < 5.30

Cc1onc(-c2ccccc2)c1CN(C1Cc2cc(C#N)ccc2N(Cc2cncn2C)C1)S(=O)(=O)c1ccccn1 (configuration not stated)
pIC50 [1]: 9.10
pIC50 [2]: 8.52
pEC50 (Plasmodium falciparum [3]): 6.95
